Bioassay records from PubChem BioAssay.
Most compounds without a hit are left out; they make up all but 3.3% or so of the library.
NFkB transloc inh = inhibitors of IL-1B driven NFkB p65 nuclear import, primary screen, imaging, HUVEC, IL-1B stimulus, high-content imaging. HUVEC IL-1B NFkB p65 nuclear translocation imaging. inhibition, % at 2 µM. 0.43% of 94,000 active. AID 796, 2007;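 active = inhibition above about 30% together with a positive call from visual inspection of the well image, limit read from the data; inconclusive = inhibition above a set limit but visual check negative; inactive = inhibition not above a set limit, visual check negative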;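 note: nuclear over cytoplasmic p65 intensity ratio measured by imaging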
NFkB transloc pot = enhancers of NFkB p65 translocation in HUVEC – imaging, IL-1B stimulus, high-content imaging, primary screen; AID 819, 2007; 0.3% of 94,000 active; HUVEC IL-1B NFkB p65 nuclear translocation imaging; activation, % at 2 µM;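 active = activation above 40%, about the mean plus 3 SD, also judged a hit on visual image review; inconclusive = activation above 40% but not a hit on visual review; inactive = activation not above 40% and no visual hit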;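 note: percent activation is computed from the nuclear over cytoplasmic p65 intensity ratio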
HUVEC tox IL1B = cytotoxicity in IL-1B stimulated HUVEC, primary screen, cytotoxicity control for IL-1B NFkB translocation project, imaging, Hoechst nuclear count, IL-1B stimulus. cell count reduction, % at 2 µM. 0.41% of 94,000 active. HUVEC cell count loss;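 active = cell count reduction more than 3 SD above the screen-wide mean, cut at about 70% in these data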
Rev-RRE block = HIV-1 Rev-RRE binding inhibitors, primary screen, biochemical, FRET, protein-RNA interaction; inhibition, % at 8 µM; AID 704, 2007; Rev peptide-RRE RNA binding; 0.79% of 97,000 active;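 active = inhibition above the screen-wide mean plus 3 SD, cut at about 35% in these data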
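Material: labelled RRE RNA duplex and labelled Rev peptide / Buffer or medium: HEPES pH 7.5 salt buffer with EDTA / Compound dosing: single point, 8 µM final nominal compound concentration / Benchmarks: DMSO low control, neomycin B high control / Timing: 5 min preincubation and 15 min binding, 25 °C / Technique: FRET fluorescence readout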
FAK blocker = FAK kinase inhibitors, primary screen, biochemical; 0.84% of 97,000 active; biochemical FAK kinase activity assay; Focal adhesion kinase 1 (Homo sapiens), Q05397; inhibition, %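 (tested at 7 µM)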; in the data active = inhibition above about 19%
Target sequence (Q05397 whole entry, looked up): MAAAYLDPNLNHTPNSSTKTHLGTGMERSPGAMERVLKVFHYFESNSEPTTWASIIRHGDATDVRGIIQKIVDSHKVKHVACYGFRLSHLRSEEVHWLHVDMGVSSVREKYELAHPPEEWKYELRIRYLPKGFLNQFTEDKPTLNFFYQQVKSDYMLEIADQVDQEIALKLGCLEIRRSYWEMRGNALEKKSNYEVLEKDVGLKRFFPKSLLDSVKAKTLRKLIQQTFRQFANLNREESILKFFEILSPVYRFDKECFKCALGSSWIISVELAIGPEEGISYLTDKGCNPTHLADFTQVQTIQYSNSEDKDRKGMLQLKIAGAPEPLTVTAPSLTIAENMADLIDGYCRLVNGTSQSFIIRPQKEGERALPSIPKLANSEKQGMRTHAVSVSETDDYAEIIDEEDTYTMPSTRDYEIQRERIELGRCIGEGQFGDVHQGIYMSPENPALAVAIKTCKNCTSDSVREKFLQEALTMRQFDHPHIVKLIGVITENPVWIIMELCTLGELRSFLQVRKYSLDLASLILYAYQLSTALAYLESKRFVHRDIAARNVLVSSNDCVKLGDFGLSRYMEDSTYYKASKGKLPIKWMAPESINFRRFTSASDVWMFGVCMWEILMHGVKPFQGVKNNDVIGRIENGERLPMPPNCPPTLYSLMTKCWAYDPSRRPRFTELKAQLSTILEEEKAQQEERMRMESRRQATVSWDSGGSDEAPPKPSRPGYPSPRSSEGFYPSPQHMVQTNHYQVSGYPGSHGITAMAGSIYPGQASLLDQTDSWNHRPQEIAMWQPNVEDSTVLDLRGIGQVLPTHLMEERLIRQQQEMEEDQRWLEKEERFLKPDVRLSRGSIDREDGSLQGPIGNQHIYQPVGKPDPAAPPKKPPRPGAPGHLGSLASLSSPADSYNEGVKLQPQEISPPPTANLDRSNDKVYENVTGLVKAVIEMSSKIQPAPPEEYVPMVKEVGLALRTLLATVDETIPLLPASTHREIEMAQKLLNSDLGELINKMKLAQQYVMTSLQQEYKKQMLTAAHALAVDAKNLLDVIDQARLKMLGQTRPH
Measles CPE = compounds protecting cells from measles virus cytopathic effect, primary screen, measles RdRp inhibitor project, single point, MLSMR library, absorbance. protection (pct of control), % at 4 µM. 1.5% of 140,000 active. Measles virus-infected cells, CPE protection; in the data active = protection mostly above about 24%, no sharp cut-off; inactive = mostly below about 26%
A number is an active result; . = inactive; ? = inconclusive; / = no result shown; [ ] = dose if it differs, or a comment.

SMILES	NFkB transloc inh	NFkB transloc pot	HUVEC tox IL1B	Rev-RRE block	FAK blocker	Measles CPE
COc1ccc(C2C=C(c3ccc(Cl)cc3)Nc3nc(NC(C)=O)nn32)cc1 (stereo not given)	.	.	.	78	.	.
O=C(O)C(=O)/C(=C\c1cccc2ccccc12)c1ccc2ccccc2n1	.	.	.	88.5[fluorescence artefact?]	.	.
CCN(CC)c1ccc(C(=O)NC(=S)Nc2cc(S(=O)(=O)N3CCOCC3)ccc2-n2cncn2)cc1	/	/	/	/	/	.
O=C(CCCSc1nc2ccccc2[nH]1)Nc1nnc(-c2ccccc2)o1	.	.	.	.	.	.
CCCc1cc(SCC(=O)Nc2c(C)n(C)n(-c3ccccc3)c2=O)n2c(nc3ccccc32)c1C#N	.	.	.	40.8	.	.
O=C(O)c1cccn1Cc1ccccc1F	.	.	.	.	.	44
CCCC1=NN(c2ccc([N+](=O)[O-])cc2)C(=O)/C1=C\N(C)C	/	/	/	/	/	32
N#CC1=C(N)Oc2n[nH]c(-c3cccs3)c2C1c1ccsc1 (stereo not given)	.	.	.	.	.	.
CCCC(=O)C1=C(O)C(C(=O)OC)C(C)(C)CC1=NC(C)(C)C (stereo not given)	45	.	.	.	.	.
O=C(O)CC1Sc2ccccc2NC1=O (stereo not given)	/	/	/	/	/	.
c1ccc(-c2nnc(CSc3nc4ccccc4[nH]3)o2)cc1	.	.	.	.	.	33
O=C1NC2(CCCCC2)N=C1c1ccc(Br)cc1	.	.	.	.	.	64
Cc1nc(-n2[nH]c3c(c2=O)CCCC3)[nH]c(=O)c1Cc1ccccc1	.	.	.	86.5[fluorescence artefact?]	.	.
Cc1ccc2nc(N3CC(=O)Nc4ccccc43)nc(-c3ccccc3)c2c1	/	/	/	/	/	.
CCn1c(CNc2nc3ccccc3n2C(C)C)nc2ccccc21	62	.	.	.	.	.
CC(C)(C)C1CCC(=NNC(=O)C(=O)NC2CCCCC2)CC1 (stereo not given)	/	/	/	/	/	.
Cc1csc2cc(-c3cccc([N+](=O)[O-])c3)c(-c3cccc([N+](=O)[O-])c3)c[n+]12	/	/	/	/	/	.
CC1CCCN(S(=O)(=O)c2ccc(S(=O)(=O)N3CCC4(CC3)OCCO4)cc2)C1 (stereo not given)	/	/	/	/	/	.
CC1(C)Oc2ccc3ccc(=O)oc3c2-c2cn[nH]c21	.	.	.	.	24	.
CC(C)(C)NC(=O)C1N(c2cccnc2)C(=O)C2C(C(=O)Nc3ccccc3F)C3(C)C=CC21O3 (stereo not given)	.	.	.	.	.	.
CCOC(=O)c1cnn2cc(-c3[nH]ncc3[N+](=O)[O-])cnc12	/	/	/	/	/	33
O=C(NC(=S)N1CCCc2ccccc21)c1ccc(Cl)cc1	/	/	/	/	/	.
CCOC(=O)N1CCC(NC(=O)c2cc(C(=O)NCc3cccc(Cl)c3)ccc2CO)CC1	.	.	.	.	.	39
COc1cccc(C2C3CN(C)CC=C3C(C#N)=C(N)C2(C#N)C#N)c1OC (stereo not given)	.	.	.	85[fluorescence artefact?]	.	.
CCOC(=O)NC1(C(F)(F)F)C(=O)NC(C)=C1C(=O)OC (stereo not given)	.	.	.	.	.	.
SMILES	NFkB transloc inh	NFkB transloc pot	HUVEC tox IL1B	Rev-RRE block	FAK blocker	Measles CPE
Nc1ccc(S(=O)(=O)N2CCCc3ccccc32)cc1	.	.	.	.	.	.
CCCCC(=O)NC(=S)Nc1ccc(S(=O)(=O)N2CCCC2)cc1	/	/	/	/	/	.
CCOC(=O)Nc1ccc(Oc2ccccc2)cc1	.	.	.	.	.	.
CCOC(=O)c1cccc(-n2c(-c3ccc(OC)cc3)nc3nc4ccccc4nc32)c1	/	/	/	/	/	.
COc1ccccc1OC(=O)c1ccc(S(=O)(=O)N(C)C)cc1	.	.	.	.	.	44
NS(=O)(=O)c1cccc(NC(=O)COC(=O)C2(c3cccc(F)c3)CCCC2)c1	/	/	/	/	/	.
CC(C)COC(=O)c1cccc2c1-c1ccccc1/C2=N\O	.	.	.	.	55	.
O=C1/C(=C/c2ccccc2)Nc2ccccc21	.	.	.	129[fluorescence artefact?]	.	.
CCS(=O)(=O)c1ccc(C(=O)Nc2ccccc2)c(Cl)c1Cl	/	/	/	.	.	89.2
COC(=O)c1c(NC(=O)CN2C(=O)C(=O)N(CC(C)C)C2=O)sc2c1CCCCC2	/	/	/	/	/	.
COc1ccc(CCNC(=O)C2CCN(S(C)(=O)=O)CC2)cc1OC	.	.	.	.	.	.
CC1CC(=O)Nc2ccccc2N1S(=O)(=O)c1cccc(Cl)c1 (stereo not given)	/	/	/	/	/	39
Cc1ccc(NC(=O)CCC(=O)OCC(F)(F)C(F)F)cc1	.	.	.	.	.	.
CCCCCCc1cc2cc(C(=O)Nc3ccccc3)c(=O)oc2cc1O	/	/	/	/	/	.
CCOC(=O)Nc1ccc(C(=O)Oc2ccccc2)c(O)c1	.	.	.	.	.	39.8
FC(F)(F)c1cc(-c2ccc3c(c2)OCO3)nc(NCc2ccco2)n1	.	.	.	.	.	66
CC1(C)Cc2c(C#N)c(NCCc3ccccc3)nc(-c3ccco3)c2CO1	/	/	/	/	/	53
Cc1nn2c3ccccc3n(CCN3CCCCC3)c2nc1=O	.	.	.	.	.	.
Cc1ccc(C(=O)NC(C)c2ccc(F)cc2)cc1 (stereo not given)	/	/	/	/	/	.
N#C/C(=C1\CCCN1)c1ccc2ccccc2n1	.	.	.	.	.	18
O=C(NC1CCCC1)C(c1ccsc1)N(Cc1ccccc1)C(=O)Cc1cccs1 (stereo not given)	.	.	.	.	.	63
Cc1ccc(NC(=S)NNC(=O)c2nn(C)c(C)c2Cl)cc1	.	.	.	.	.	102
Cc1cccc(N(C(=O)c2sc(C)nc2C)C(C(=O)NCc2ccco2)c2ccccc2)c1 (stereo not given)	.	47	.	.	.	.
COc1ccc(-c2cn[nH]c2N)cc1	.	.	.	.	.	.
Cc1c(-c2ccccc2)oc2c(C(=O)N3CCN(c4ccccc4F)CC3)cccc2c1=O	/	/	/	/	/	.
SMILES	NFkB transloc inh	NFkB transloc pot	HUVEC tox IL1B	Rev-RRE block	FAK blocker	Measles CPE
COc1cccc(N2CCN(c3c4c(nc5ncnn35)CCC4)CC2)c1	30	.	.	.	.	.
CCOC(=O)c1c(-c2ccccc2Cl)csc1NC(=O)c1cc(S(=O)(=O)N2CCOCC2)ccc1C	/	/	/	/	/	.
Cc1ccccc1OCC(=O)Nc1sc(C(=O)Nc2cccc(C)c2C)c(C)c1C#N	.	.	.	.	.	103
O=C(CCNS(=O)(=O)c1c(Cl)cccc1Cl)OCC(=O)c1ccccc1	/	/	/	/	/	.
Cc1cc(C)nc(Nc2n[nH]c(-c3ccc(N)cc3)n2)n1	.	.	.	.	.	26
C=CCn1c(SCC(=O)NC2CCCc3ccccc32)nnc1-c1ccncc1 (stereo not given)	/	/	/	/	/	.
